# Reference: ChEMBL document CHEMBL3400141, “Substituted piperazines as nootropic agents: 2- or 3-phenyl derivatives structurally related to the cognition-enhancer DM235” (Bioorg Med Chem Lett, 2015)
# System: Mus musculus
# Experiment: Cognition enhancing activity in sc dosed mouse assessed as reversal of scopolamine-induced amnesia measured up to 24 hrs treated 20 mins before training session by passive-avoidance test
# Type: functional
# Conditions: read-out: MED
# Method in brief: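 Mouse passive-avoidance test (Jarvik and Kopp, slightly modified). Compounds in DMSO/saline (1:10), given s.c. 20 min before training, tested in a 1:10 dose-dilution sequence. Amnesia induced by scopolamine 1.5 mg/kg i.p. immediately after punishment. Mean of 8–16 mice per group; activity reported as minimal effective dose (MED, mg/kg).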
row,SMILES,minimal effective dose [mg/kg]
1,O=C(c1ccccc1)N1CCNCC1,0.1
2,CC(=O)N1CCN(S(=O)(=O)c2ccc(F)cc2)C(C)C1 (centres undefined),0.1
3,CC(=O)N1CCN(S(=O)(=O)c2ccc(F)cc2)CC1C (centres undefined),1
4,CCC(=O)N1CCN(C(=O)c2ccccc2)C(C)C1 (centres undefined),0.1
5,CCC(=O)N1CCN(C(=O)c2ccccc2)CC1C (centres undefined),> 10
6,CC(=O)N1CCN(S(=O)(=O)c2ccc(F)cc2)CC1,0.01
7,CCC(=O)N1CCNC(c2ccccc2)C1 (centres undefined),> 10
8,CC(=O)N1CCNC(c2ccccc2)C1 (centres undefined),> 10
9,O=S(=O)(c1ccc(F)cc1)N1CCNC(c2ccccc2)C1 (centres undefined),> 10
10,CCC(=O)N1CCN(C(=O)c2ccccc2)C[C@@H]1c1ccccc1,1
11,CCC(=O)N1CCN(C(=O)c2ccccc2)C[C@H]1c1ccccc1,0.1
12,CCC(=O)N1CCN(C(=O)c2ccccc2)C(c2ccccc2)C1 (centres undefined),1
13,CC(=O)N1CCN(S(=O)(=O)c2ccc(F)cc2)C(c2ccccc2)C1 (centres undefined),10
14,CC(=O)N1CCN(S(=O)(=O)c2ccc(F)cc2)CC1c1ccccc1 (centres undefined),> 10
15,CCC(=O)N1CCN(C(=O)c2ccccc2)CC1Cc1ccccc1 (centres undefined),1
16,CCC(=O)N1CCN(C(=O)c2ccccc2)C(Cc2ccccc2)C1 (centres undefined),1
17,CCC(=O)N1CCNCC1,0.1
18,CCC(=O)N1CCN2C(=O)c3ccccc3C2C1 (centres undefined),> 10
19,O=C1c2ccccc2C2CN(S(=O)(=O)c3ccc(F)cc3)CCN12 (centres undefined),0.1
20,O=C(c1ccccc1)N1CCNC(c2ccccc2)C1 (racemic),> 10
21,CCC(=O)N1CCN(C(=O)c2ccccc2)CC1c1ccccc1 (racemic),0.1
22,NC(=O)CN1CCCC1=O [PIRACETAM],30
23,CCC(=O)N1CCN(C(=O)c2ccccc2)CC1 [SUNIFIRAM],0.001
24,O=C1CCC2CN(S(=O)(=O)c3ccc(F)cc3)CCN12 (centres undefined) [UNIFIRAM],0.001
